Test results: PubChem BioAssay AID624082 (The Scripps Research Institute Molecular Screening Center, 2012)
Active and inactive are the calls of the source.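 How the source made its calls: active means MIC showing a fourfold drop that lands at or below 10 µM; inactive means fourfold-lowered MIC still above 10 µM.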

Key:
[1] = tested on: K. pneumoniae BAA-2146 NDM-1, imipenem synergy, growth MIC; assay: bacterial growth inhibition in synergy with imipenem – BAA-2146, NDM-1 transformed, nonselective, MIC fold reduction, VIM-2 MBL inhibitor project, late-stage follow-up (AID 624082)
Method in brief: (§1)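 Test system: log-phase bacterial culture in a checkerboard broth microdilution; Buffer or medium: CAMHB; Also added: imipenem, two-fold titration series; Doses: test compound two-fold serial titration, crossed with imipenem titration; Incubation: ≥18 h aerobic incubation at 37 °C; Read-out basis: minimum inhibitory concentration called by CLSI criteria.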

[2] = as above; conditions: K. pneumoniae BAA-2146 NDM-1, imipenem synergy, growth MIC; measured here: max imipenem fold potentiation; stronger effect = higher value
Method in brief: as §1

MIC [1]	SMILES	fold potentiation [2]
> 100 µM (inactive)	CC(C)(C)OC(=O)N1CCN(NC(=O)CN2C(=O)/C(=C/c3c(Cl)cccc3Cl)SC2=S)CC1	
> 50 µM (inactive)	CC(C)N1CCN(NC(=O)CN2C(=O)/C(=C/c3c(Cl)cccc3Cl)SC2=S)CC1	
> 50 µM (inactive)	O=C(CN1C(=O)/C(=C/c2c(Cl)cccc2Cl)SC1=S)NN1CCN(Cc2ccccc2)CC1	
> 50 µM (inactive)	CC(C)(C)OC(=O)N1CCN(NC(=O)CN2C(=O)/C(=C/c3c(Cl)ccc(Cl)c3Cl)SC2=S)CC1	
> 50 µM (inactive)	CN1CCN(NC(=O)CN2C(=O)/C(=C/c3c(F)cccc3Cl)SC2=S)CC1	2
> 100 µM (inactive)	CN1CCN(NC(=O)CN2C(=O)/C(=C/c3c(Cl)cccc3Cl)SC2=S)CC1	2
> 50 µM (inactive)	CN1CCN(NC(=O)CN2C(=O)/C(=C/c3c(Cl)ccc(Cl)c3Cl)SC2=S)CC1	2
> 50 µM (inactive)	CC(=O)N1CCN(NC(=O)CN2C(=O)/C(=C/c3c(Cl)cccc3Cl)SC2=S)CC1	
> 50 µM (inactive)	O=C(CN1C(=O)/C(=C/c2c(Cl)cccc2Cl)SC1=S)NN1CCNCC1	
> 50 µM (inactive)	CN1CCN(NC(=O)CN2C(=O)/C(=C/c3c(Cl)ccc(C(F)(F)F)c3Cl)SC2=S)CC1	2
> 50 µM (inactive)	O=C(CN1C(=O)/C(=C/c2c(Cl)cccc2Cl)SC1=S)NN1CCN(C(=O)c2ccccc2)CC1	

Continued, compound first:

SMILES	MIC [1]	fold potentiation [2]
O=C(CN1C(=O)/C(=C/c2c(Cl)cccc2Cl)SC1=S)NCc1ccccn1	> 100 µM (inactive)	
O=C(O)CN1C(=O)/C(=C/c2c(Cl)cccc2Cl)SC1=S	> 100 µM (inactive)	
CN1CCN(NC(=O)CN2C(=O)/C(=C/c3c(C(F)(F)F)ccc(Cl)c3Cl)SC2=S)CC1	> 50 µM (inactive)	2
O=C(CN1C(=O)/C(=C/c2c(Cl)ccc(Cl)c2Cl)SC1=S)NCc1ccccn1	> 50 µM (inactive)	
O=C(O)CN1C(=O)/C(=C/c2c(F)cccc2C(F)(F)F)SC1=S	> 50 µM (inactive)	
CN1CCN(C(=O)CN2C(=O)/C(=C/c3c(Cl)ccc(Cl)c3Cl)SC2=S)CC1	> 50 µM (inactive)	
CN1CCN(NC(=O)CN2C(=O)/C(=C/c3c(F)cccc3C(F)(F)F)SC2=S)CC1	> 50 µM (inactive)	2
O=C(CN1C(=O)/C(=C/c2c(Cl)ccc(Cl)c2Cl)SC1=S)NN1CCNCC1	> 50 µM (inactive)	2
CCN(CC)OC(=O)CN1C(=O)/C(=C/c2c(Cl)cccc2Cl)SC1=S	> 100 µM (inactive)	
O=C(CN1C(=O)/C(=C/c2c(Cl)ccc(Cl)c2Cl)SC1=S)NN1CCCCC1	> 50 µM (inactive)	
